Holding throughout (type): functional
Assay [1] is filed under the species Mus musculus. Nature of the assay: Analgesic activity relative to aspirin as 1 in 8 mice phenylquinone writhing assay. A digest of the protocol: (§1)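 Male mice, 18–20 g, dosed orally with test agent in aqueous vehicle (0.9% NaCl, 0.5% Na carboxymethylcellulose, 0.4% polysorbate 80, 0.9% benzyl alcohol, 97.3% water) 20 min before intraperitoneal phenylquinone. Writhing observed over the following 10 min. Potency relative to aspirin taken from dose-response plots by analysis of variance.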
For orientation: Writhing tests count abdominal constrictions after an irritant is injected.

A further assay deals with Rattus norvegicus. Nature of the assay: Antiinflammatory activity relative to phenyl butazone as 1 in rat carrageenan paw edema assay. A digest of the protocol: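 Female rats, 80–90 g, six per dose group, at least four dose levels. Test agent given orally 1 h before carrageenan injection into one hind paw, in vehicle of 0.9% NaCl, 0.5% Na carboxymethylcellulose, 0.4% polysorbate 80, 0.9% benzyl alcohol, 97.3% water. Rats killed 4 h after dosing and both hind paws weighed. Potency relative to phenylbutazone from dose-response of % weight increase of treated over untreated paw, by analysis of variance.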

The species named for assay [2] is Mus musculus. Nature of the assay: Analgesic activity relative to aspirin as 1 in 24 mice phenylquinone writhing assay. A digest of the protocol:
as §1

The species entered for assay [3] is Mus musculus. The assay can be described thus: Analgesic activity relative to aspirin as 1 in 32 mice phenylquinone writhing assay. A digest of the protocol: as §1
The species named for assay [4] is Mus musculus. The assay can be described thus: Analgesic activity relative to aspirin as 1 in 16 mice phenylquinone writhing assay. In outline: as §1

Bounds are passed on as bounds.

Turning to `O=C(O)Cc1ccc2c(c1)NCc1ccccc1C2=O`, the Relative activity in the assay listed under Mus musculus [1] is listed as less than 0.7; in the assay on Rattus norvegicus, 29.

`CC(C(=O)O)c1ccc2c(c1)N(C)Cc1ccccc1C2=O` (centres undefined): the Relative activity in the assay listed under Mus musculus [2] is given as 1; with Rattus norvegicus it was 11.

For the compound `CN1Cc2ccccc2C(=O)c2ccc(CC(=O)O)cc21`, the Relative activity in the assay listed under Mus musculus [3] is on record as less than 0.2; in the assay on Rattus norvegicus, 7.

Consider `COc1ccc2c(c1)CNc1cc(CC(=O)O)ccc1C2=O`, for which the Relative activity is given as less than 0.2 in the assay filed under Mus musculus [1] and less than 0.1 with Rattus norvegicus.

Regarding `CC(=O)N1Cc2ccccc2C(=O)c2ccc(CC(=O)O)cc21`, the Relative activity in the assay listed under Mus musculus [1] was less than 0.2; in the assay on Rattus norvegicus, less than 0.3.

On to `COc1ccc2c(c1)CN(C)c1cc(CC(=O)O)ccc1C2=O`, for which the Relative activity is reported as less than 0.5 in the assay listed under Mus musculus [4] and 6.7 with Rattus norvegicus.

With `CCN1Cc2ccccc2C(=O)c2ccc(CC(=O)O)cc21`, the Relative activity in the assay listed under Mus musculus [4] is less than 0.2; in the assay on Rattus norvegicus it was 2.3.

These data come from ChEMBL document CHEMBL1121700, “Antiinflammatory 5,6-dihydro-11-oxodibenz[b,e]azepine-3-acetic acids” (1981).
